Reference: ChEMBL document CHEMBL1143754, “2-Styrylchromones: novel strong scavengers of reactive oxygen and nitrogen species” (Bioorg Med Chem, 2007)
pIC50: −log10 of the molar value. Active and inactive are the calls of the source. No cut-off for these calls is given here.

Assays:
Format in all cases: functional
[1] = Superoxide radical scavenging activity by NBT reduction assay
Summary of the method: (§1)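 Superoxide generated by NADH/PMS at room temperature. Final: NADH 166 µM, NBT 43 µM, PMS 2.7 µM in 19 mM phosphate pH 7.4; compounds in DMSO. NBT reduction to diformazan followed at 560 nm for 2 min. % inhibition. Propyl gallate control. Four experiments in triplicate.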

[2] = Hydrogen peroxide scavenging activity by assessed as inhibition of lucigenin oxidation
Summary of the method: (§2)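 Chemiluminescence assay of H2O2-induced lucigenin oxidation, 37 °C, 50 mM Tris-HCl pH 7.4. Final concentrations: lucigenin 0.8 mM, 1% H2O2. Compounds in DMSO at various concentrations. Signal read right after the plate goes into the reader. Reported as % inhibition of lucigenin oxidation. Ascorbic acid as positive control. Four experiments, each in triplicate.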

[3] = Hypochlorous acid scavenging activity assessed as inhibition of DHR oxidation
Summary of the method: (§3)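 HOCl made fresh by bringing 1% NaOCl to pH 6.2 with H2SO4, quantified at 235 nm. Final: DHR 5 µM, HOCl 5 µM in 100 mM phosphate pH 7.4, compounds in ethanol. Run at 37 °C; rhodamine 123 fluorescence (ex 485/em 528 nm) read immediately. % inhibition of DHR oxidation. Lipoic acid control. Four experiments in triplicate.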

[4] = Singlet oxygen scavenging activity by assessed as inhibition of DHR oxidation
Summary of the method: (§4)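 Singlet oxygen from thermal breakdown of the endoperoxide NDPO2 (1 mM final), with histidine 10 mM and DHR 50 µM in 100 mM phosphate pH 7.4. Compounds in DMSO. After 30 min at 37 °C, rhodamine 123 fluorescence (ex 485/em 528 nm). % inhibition of DHR oxidation. Penicillamine control. Four experiments in triplicate.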

[5] = Nitric oxide scavenging activity assessed as inhibition of DAF2 oxidation
Summary of the method: (§5)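 NOC-5 (10 µM final) as NO donor, DAF-2 5 µM in 50 mM KH2PO4 pH 7.4, compounds in DMSO. After 30 min at 37 °C, DAF-2T fluorescence read (ex 485/em 528 nm). Value is % inhibition of DAF-2 oxidation. Rutin control.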

[6] = Peroxynitrite scavenging activity assessed as inhibition of DHR oxidation
Summary of the method: (§6)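 Buffer of 90 mM NaCl, 50 mM Na3PO4, 5 mM KCl, pH 7.4, with 100 µM DTPA. Final: DHR 5 µM, ONOO− 600 nM, compounds in DMSO. 37 °C, fluorescence (ex 485/em 528 nm) after 2 min. % inhibition of DHR oxidation. Ebselen control. Four experiments in triplicate.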

[7] = Peroxynitrite scavenging activity assessed as inhibition of DHR oxidation in presence of NaHCo3
Summary of the method: (§7)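 Parallel peroxynitrite set with 25 mM NaHCO3 added to mimic physiological CO2. Otherwise the same: 100 µM DTPA phosphate/NaCl/KCl buffer pH 7.4, DHR 5 µM, ONOO− 600 nM, compounds in DMSO. 37 °C, 2 min, fluorescence ex 485/em 528 nm. % inhibition of DHR oxidation. Four experiments in triplicate.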

[8] = Superoxide radical scavenging activity at 125 uM by NBT reduction assay; summary of the method: as §1
[9] = Hydrogen peroxide scavenging activity at 250 uM by assessed as inhibition of lucigenin oxidation; summary of the method: as §2
[10] = Peroxynitrite scavenging activity assessed as inhibition of DHR oxidation at 62 uM; summary of the method: as §6
[11] = Hypochlorous acid scavenging activity at 50 uM assessed as inhibition of DHR oxidation; summary of the method: as §3
[12] = Singlet oxygen scavenging activity at 100 uM assessed as inhibition of DHR oxidation; summary of the method: as §4
[13] = Nitric oxide scavenging activity assessed as inhibition of DAF2 oxidation at 100 uM; summary of the method: as §5
[14] = Peroxynitrite scavenging activity assessed as inhibition of DHR oxidation in presence of NaHCo3 at 62 uM; summary of the method: as §7
[15] = Singlet oxygen scavenging activity at 1 mM assessed inhibition of as DHR oxidation; summary of the method: as §4
[16] = Nitric oxide scavenging activity assessed as inhibition of DAF2 oxidation at 250 uM; summary of the method: as §5
[17] = Peroxynitrite scavenging activity assessed as inhibition of DHR oxidation at 500 uM; summary of the method: as §6
[18] = Peroxynitrite scavenging activity assessed as inhibition of DHR oxidation in presence of NaHCo3 at 500 uM; summary of the method: as §7
[19] = Singlet oxygen scavenging activity at 500 uM assessed as inhibition of DHR oxidation; summary of the method: as §4
[20] = Superoxide radical scavenging activity at 100 uM by NBT reduction assay; summary of the method: as §1
[21] = Hypochlorous acid scavenging activity at 25 uM assessed as inhibition of DHR oxidation; summary of the method: as §3
[22] = Singlet oxygen scavenging activity at 40 uM assessed as inhibition of DHR oxidation; summary of the method: as §4
[23] = Nitric oxide scavenging activity assessed as inhibition of DAF2 oxidation at 50 uM; summary of the method: as §5
[24] = Peroxynitrite scavenging activity assessed as inhibition of DHR oxidation at 150 uM; summary of the method: as §6
[25] = Hypochlorous acid scavenging activity at 125 uM assessed as inhibition of DHR oxidation; summary of the method: as §3
[26] = Singlet oxygen scavenging activity at 200 uM assessed as inhibition of DHR oxidation; summary of the method: as §4
[27] = Peroxynitrite scavenging activity assessed as inhibition of DHR oxidation in presence of NaHCo3 at 150 uM; summary of the method: as §7
[28] = Hypochlorous acid scavenging activity at 100 uM assessed as inhibition of DHR oxidation; summary of the method: as §3

## O=c1cc(/C=C/c2ccc(O)c(O)c2)oc2cc(O)ccc12
[1]
  pIC50: 4.29
[2]
  pIC50: 3.94
[3]
  pIC50: 4.74
[4]
  pIC50: 5.00
[5]
  pIC50: 6.54
[6]
  pIC50: 6.52
[7]
  pIC50: 6.21

## CCCOC(=O)c1cc(O)c(O)c(O)c1 [PROPYL GALLATE]
[1]
  pIC50: 4.61

## O=C(O)CCCCC1CCSS1 (stereo not drawn) [LIPOIC ACID, ALPHA]
[3]
  pIC50: 5.62

## O=c1cc(/C=C/c2ccccc2)oc2cc(O)cc(O)c12
[8]
  inhibition: 27%
[9]
  Activity: inactive
[3]
  pIC50: 5.24
[4]
  pIC50: 3.79
[5]
  pIC50: 4.13
[6]
  pIC50: 4.33
[7]
  pIC50: 4.39

## O=c1cc(-c2ccccc2)oc2cccc(O)c12
[10]
  Activity: inactive
[8]
  Activity: inactive
[9]
  Activity: inactive
[11]
  inhibition: 17%
[12]
  Activity: inactive
[13]
  Activity: inactive
[14]
  Activity: inactive

## O=c1cc(/C=C/c2ccccc2)oc2cc(O)ccc12
[8]
  inhibition: 40%
[9]
  Activity: inactive
[3]
  pIC50: 4.14
[15]
  Activity: inactive
[16]
  Activity: inactive
[17]
  Activity: inactive
[18]
  Activity: inactive

## O=c1cc(-c2ccccc2)oc2cc(O)cc(O)c12 [CHRYSIN]
[8]
  Activity: inactive
[9]
  Activity: inactive
[3]
  pIC50: 5.41
[19]
  Activity: inactive
[16]
  inhibition: 20%
[6]
  pIC50: 3.73
[7]
  pIC50: 3.85

## O=c1cc(/C=C/c2ccc(O)cc2)oc2cccc(O)c12
[20]
  Activity: inactive
[9]
  inhibition: 40%
[21]
  inhibition: 29%
[22]
  inhibition: 29%
[23]
  Activity: inactive
[6]
  pIC50: 5.98
[7]
  pIC50: 6.01

## O=c1c(O)c(-c2ccc(O)c(O)c2)oc2cc(O)cc(O)c12 [QUERCETIN]
[1]
  pIC50: 4.33
[2]
  pIC50: 3.11
[3]
  pIC50: 5.96
[4]
  pIC50: 5.28
[5]
  pIC50: 5.71
[6]
  pIC50: 6.59
[7]
  pIC50: 6.36

## O=c1cc(/C=C/c2ccccc2)oc2ccccc12
[24]
  inhibition: 27%
[8]
  Activity: inactive
[9]
  Activity: inactive
[25]
  inhibition: 10%
[26]
  Activity: inactive
[13]
  Activity: inactive
[27]
  inhibition: 27%

## O=C1O[C@H]([C@@H](O)CO)C(O)=C1O [ASCORBIC ACID]
[2]
  pIC50: 3.20

## O=c1cc(-c2ccccc2)oc2cc(O)ccc12 [7-HYDROXYFLAVONE]
[8]
  Activity: inactive
[9]
  Activity: inactive
[3]
  pIC50: 3.83
[15]
  Activity: inactive
[16]
  Activity: inactive
[17]
  Activity: inactive
[18]
  Activity: inactive

## O=c1cc(-c2ccc(O)c(O)c2)oc2cc(O)cc(O)c12 [LUTEOLIN]
[1]
  pIC50: 4.23
[2]
  pIC50: 3.05
[3]
  pIC50: 5.15
[4]
  pIC50: 4.63
[5]
  pIC50: 5.58
[6]
  pIC50: 6.52
[7]
  pIC50: 6.19

## O=c1cc(/C=C/c2ccc(O)c(O)c2)oc2ccccc12
[1]
  pIC50: 4.15
[2]
  pIC50: 3.74
[3]
  pIC50: 4.49
[4]
  pIC50: 5.10
[5]
  pIC50: 6.47
[6]
  pIC50: 6.62
[7]
  pIC50: 6.36

## C[C@@H]1O[C@@H](OC[C@H]2O[C@@H](Oc3c(-c4ccc(O)c(O)c4)oc4cc(O)cc(O)c4c3=O)[C@H](O)[C@@H](O)[C@@H]2O)[C@H](O)[C@H](O)[C@H]1O [RUTIN]
[5]
  pIC50: 5.44

## CC(C)(S)[C@@H](N)C(=O)O [PENICILLAMINE]
[4]
  pIC50: 5.31

## O=c1c2ccccc2[se]n1-c1ccccc1 [EBSELEN]
[6]
  pIC50: 6.04
[7]
  pIC50: 5.33

## O=c1cc(-c2ccc(O)cc2)oc2cc(O)cc(O)c12 [APIGENIN]
[20]
  inhibition: 35%
[9]
  Activity: inactive
[3]
  pIC50: 5.41
[15]
  inhibition: 30%
[16]
  Activity: inactive
[6]
  pIC50: 4.12
[7]
  pIC50: 4.67

## O=c1cc(/C=C/c2ccc(O)c(O)c2)oc2cc(O)cc(O)c12
[1]
  pIC50: 4.31
[2]
  pIC50: 4.30
[3]
  pIC50: 5.41
[4]
  pIC50: 5.19
[5]
  pIC50: 6.29
[6]
  pIC50: 6.59
[7]
  pIC50: 6.20

## O=c1cc(/C=C/c2ccccc2)oc2cccc(O)c12
[10]
  Activity: inactive
[8]
  Activity: inactive
[9]
  Activity: inactive
[11]
  inhibition: 17%
[12]
  Activity: inactive
[23]
  Activity: inactive
[14]
  Activity: inactive

## O=c1cc(/C=C/c2ccc(O)cc2)oc2cc(O)ccc12
[1]
  pIC50: 4.18
[9]
  Activity: inactive
[3]
  pIC50: 4.04
[4]
  pIC50: 3.58
[16]
  inhibition: 23%
[6]
  pIC50: 5.85
[7]
  pIC50: 5.78

## O=c1cc(/C=C/c2ccc(O)c(O)c2)oc2cccc(O)c12
[1]
  pIC50: 4.09
[2]
  pIC50: 4.31
[3]
  pIC50: 4.77
[4]
  pIC50: 5.31
[5]
  pIC50: 6.62
[6]
  pIC50: 6.59
[7]
  pIC50: 6.29

## O=c1cc(/C=C/c2ccc(O)cc2)oc2cc(O)cc(O)c12
[1]
  pIC50: 4.11
[9]
  inhibition: 36%
[3]
  pIC50: 5.07
[4]
  pIC50: 3.74
[16]
  inhibition: 21%
[6]
  pIC50: 5.90
[7]
  pIC50: 5.92

## O=c1cc(/C=C/c2ccc(O)cc2)oc2ccccc12
[8]
  inhibition: 32%
[9]
  Activity: inactive
[28]
  inhibition: 34%
[4]
  pIC50: 3.61
[16]
  inhibition: 46%
[6]
  pIC50: 5.92
[7]
  pIC50: 5.91
